Consider 31 compounds from ChEMBL document CHEMBL1155066, “Discovery of selective and nonpeptidic cathepsin S inhibitors” (Bioorg Med Chem Lett, 2008).

pIC50: −log10 of the molar value. Calls of active or inactive are those of the source. No cut-off for these calls is given here.

What is called pIC50 is the negative decadic logarithm of the IC50, by convention in mol/L. As a reminder, the half-life is how long it takes for the measured level to halve. A word on the bioavailability: it is the share of a dose that reaches the circulation, judged against a reference dose that is usually intravenous. A higher bioavailability goes with much systemic uptake. What is called AUC is the area under the concentration-time curve, a measure of exposure. A low value points to low exposure. By Cmax is commonly meant the maximum level reached in the sampled fluid or tissue.

One series has as its target Cathepsin S (Homo sapiens, UniProt P25774). Description: Inhibition of human recombinant cathepsin S by fluorescence assay. In outline:
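Recombinant human Cat S, fluorometric readout using Z-Leu-Leu-Arg-AMC substrate; IC50 reported.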

The target of a further series is Procathepsin L (Homo sapiens, UniProt P07711). Briefly: Inhibition of human recombinant cathepsin L by fluorescence assay. In outline:
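Recombinant human Cat L measured fluorometrically with Z-Phe-Arg-AMC as substrate; IC50 reported.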

The next series has as its target T1, Cathepsin K (Homo sapiens, UniProt P43235).
T1 sequence (P43235 whole entry): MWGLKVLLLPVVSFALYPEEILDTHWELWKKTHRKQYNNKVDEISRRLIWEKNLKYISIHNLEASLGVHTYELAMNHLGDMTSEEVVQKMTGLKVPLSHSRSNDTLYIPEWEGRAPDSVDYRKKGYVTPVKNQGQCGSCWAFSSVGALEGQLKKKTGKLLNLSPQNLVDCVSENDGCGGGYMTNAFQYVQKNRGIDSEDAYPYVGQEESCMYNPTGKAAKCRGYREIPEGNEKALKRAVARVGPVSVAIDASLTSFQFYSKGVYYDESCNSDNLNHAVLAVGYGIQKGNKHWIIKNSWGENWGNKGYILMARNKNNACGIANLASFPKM
Briefly: Inhibition of human recombinant cathepsin K by fluorescence assay. In outline:
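Fluorometric assay with recombinant human Cat K; Z-Phe-Arg-AMC substrate; IC50 determined.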

For series [1], the target named is Cathepsin S (Mus musculus) (UniProt O70370). Briefly: Inhibition of cathepsin S in mouse splenocytes assessed as MHC2 associated invariant chain degradation at 1 uM. Type of series: cell-based. In outline: (§1)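 Cellular secondary assay in mouse splenocytes; degradation of MHC class II associated invariant chain monitored after compound exposure at a single concentration.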

For series [2] the target is unchanged. Description: Inhibition of cathepsin S in mouse splenocytes assessed as MHC2 associated invariant chain degradation at 10 uM. Type of series: cell-based. In outline:
as §1

A short description of series [3]: Plasma clearance in Sprague-Dawley rat at 1.6 mg/kg, iv or 4.0 mg/kg, po. In kind it is ADME, organism-based.
Series [4] can be described thus: Half life in Sprague-Dawley rat at 1.6 mg/kg, iv. Type of series: ADME, organism-based. More on the design: dose 1.6 mg/kg, route intravenous. The note with it: in vivo.
A short description of series [5]: Oral bioavailability in Sprague-Dawley rat at 4.0 mg/kg, po. Type of series: ADME, organism-based. The note with it: in vivo.
Series [6] in a line: AUC in Sprague-Dawley rat at 1.0 mg/kg, po. Type of series: ADME, organism-based. More on the design: dose 1 mg/kg, route oral. The settings on record: plasma.
A short description of series [7]: Cmax in Sprague-Dawley rat at 1.0 mg/kg, po. More on the design: dose 1 mg/kg, route oral. The settings on record: in vivo. In kind it is ADME, organism-based.
Series [8] in a line: Plasma clearance in Sprague-Dawley rat at 1.0 mg/kg, iv or 3.0 mg/kg, po. Type of series: ADME, organism-based.
Series [9] is described as follows: Oral bioavailability in Sprague-Dawley rat at 3.0mg/kg, po. The settings on record: in vivo, 3 mg/kg. Type of series: ADME, organism-based.
A short description of series [10]: Half life in Sprague-Dawley rat at 1.0 mg/kg, iv. In kind it is ADME, organism-based. Further details: dose 1 mg/kg, route intravenous. The note with it: in vivo.

Sequence of Cathepsin S (P25774 whole entry): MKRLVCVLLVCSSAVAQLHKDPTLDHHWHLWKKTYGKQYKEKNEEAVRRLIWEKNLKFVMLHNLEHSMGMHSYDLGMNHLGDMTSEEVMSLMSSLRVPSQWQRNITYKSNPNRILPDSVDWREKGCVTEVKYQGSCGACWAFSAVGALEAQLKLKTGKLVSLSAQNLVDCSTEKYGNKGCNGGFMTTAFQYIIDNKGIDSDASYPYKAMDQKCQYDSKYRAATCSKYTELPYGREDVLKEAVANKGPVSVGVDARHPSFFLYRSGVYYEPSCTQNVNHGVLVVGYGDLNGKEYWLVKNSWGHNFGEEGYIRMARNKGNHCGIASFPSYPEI
Sequence of Procathepsin L (P07711 whole entry): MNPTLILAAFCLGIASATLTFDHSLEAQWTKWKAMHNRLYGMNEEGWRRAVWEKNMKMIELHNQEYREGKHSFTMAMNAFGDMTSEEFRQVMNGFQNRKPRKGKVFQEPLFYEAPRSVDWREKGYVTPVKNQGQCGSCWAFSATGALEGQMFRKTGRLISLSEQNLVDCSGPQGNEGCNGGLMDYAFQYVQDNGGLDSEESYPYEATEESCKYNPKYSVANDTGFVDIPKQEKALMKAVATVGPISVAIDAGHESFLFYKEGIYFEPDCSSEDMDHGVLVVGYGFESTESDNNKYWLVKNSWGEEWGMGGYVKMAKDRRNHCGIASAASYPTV

For the compound `CCC(=O)Nc1ccc(OCc2cc3cnc(C#N)nc3n2CCC2CCCCC2)cc1`, the values for the pIC50 on Cathepsin S, at Procathepsin L and at Cathepsin K were 7.92, under 5.40 and under 5.82, respectively.
The like results for `N#Cc1ncc2cc(Cc3ccc(Cl)cc3)n(CCC3CCCCCCC3)c2n1` were, in that order, 7.00, under 6.00 and under 6.00.
For the compound `N#Cc1ncc2cc(CSc3ccncc3)n(CCC3CCCCC3)c2n1`, the pIC50 was 8.22 at Cathepsin S, under 6.00 on Procathepsin L and 6.32 on Cathepsin K.
`N#Cc1ncc2cc(COc3ccccc3)n(CCC3CCCCC3)c2n1`: the pIC50 on Cathepsin S is 8.00; on Procathepsin L, under 6.00; on Cathepsin K, under 6.00.
As to `COc1ccc(Cc2cc3cnc(C#N)nc3n2CCC2CCCCC2)cc1`, the pIC50 was 6.96 on Cathepsin S, under 6.00 at Procathepsin L and 6.55 on Cathepsin K.
In the case of `CC(C)C[C@@H](NC(=O)N1CCOCC1)C(=O)N[C@@H](/C=C/S(=O)(=O)c1ccccc1)CCc1ccccc1`, the outcome in series [1] was Active.
Turning to `N#Cc1ncc2cc(COc3ccc(C(=O)O)cc3)n(CCC3CCCCC3)c2n1`, the outcome in [2] was inactive. Moreover, the negative logarithm of the IC50 (pIC50) at Cathepsin S is 7.80; on Procathepsin L, under 5.70; at Cathepsin K, under 5.70.
For `N#Cc1ncc2cc(Cc3ccc(Cl)cc3)n(CCC3CCCCC3)c2n1`, the pIC50 was 7.68 on Cathepsin S, 6.49 on Procathepsin L and 6.66 at Cathepsin K.
The like results for `N#Cc1ncc2cc(Cc3ccc(Cl)cc3)n(CCc3ccccc3)c2n1` were, in that order, 7.19, 7.64 and 7.00.
With `N#Cc1ncc2cc(Cc3ccc(Cl)cc3)n(CCc3ccc(Cl)cc3)c2n1`, the figures for the negative logarithm of the IC50 (pIC50) on Cathepsin S, at Procathepsin L and on Cathepsin K were 7.72, 7.07 and under 6.00, respectively.
For `N#Cc1ncc2cc(COc3cccc(C(N)=O)c3)n(CCC3CCCCC3)c2n1`, the negative logarithm of the IC50 (pIC50) on Cathepsin S is 8.15; at Procathepsin L it was under 6.00; at Cathepsin K it was 6.41.
In the case of `N#Cc1ncc2cc(Cc3cccc4ccccc34)n(CCC3CCCCC3)c2n1`, the negative logarithm of the IC50 (pIC50) on Cathepsin S is 6.36.
As to `N#Cc1ncc2cc(CC3CCCCC3)n(CCC3CCCCC3)c2n1`, the figures for the pIC50 at Cathepsin S and at Procathepsin L were 6.85 and under 6.00, respectively.
`N#Cc1ncc2cc(Cc3ccc(Cl)cc3)n(CCCC3CCCCC3)c2n1`: the pIC50 at Cathepsin S was 6.82; at Procathepsin L, under 6.00; on Cathepsin K, under 6.00.
`N#Cc1ncc2cc(Cc3ccc(Cl)cc3)n(CCN3CCCCC3)c2n1`: the pIC50 at Cathepsin S, on Procathepsin L and on Cathepsin K was under 6.00 each time.
In the case of `N#Cc1ncc2cc(Cc3ccc(Cl)cc3)n(CCC3CCCCCC3)c2n1`, the results for the negative-log IC50 (pIC50) on Cathepsin S, at Procathepsin L and on Cathepsin K were 7.48, 6.08 and under 6.00, respectively.
Regarding `CC(C)(C)Cn1c(Cc2ccc(Cl)cc2)cc2cnc(C#N)nc21`, the pIC50 is 7.02 on Procathepsin L and over 9.00 on Cathepsin K.
With `N#Cc1ncc2cc(Cc3ccc(Cl)cc3)n(CCc3cccc(Cl)c3)c2n1`, the pIC50 at Cathepsin S was 6.72; at Procathepsin L it was 7.40; at Cathepsin K, under 6.00.
As to `N#Cc1ncc2cc(COc3ccccn3)n(CCC3CCCCC3)c2n1`, the results for the pIC50 on Cathepsin S, at Procathepsin L and at Cathepsin K were 7.96, 6.10 and 6.60, respectively.
`CN(Cc1cc2cnc(C#N)nc2n1CCC1CCCCC1)c1ccccc1`: the pIC50 at Cathepsin S is 7.28; at Procathepsin L, under 6.00; on Cathepsin K it was under 6.00.
As for `N#Cc1ncc2cc(COc3cccc(CCC(=O)O)c3)n(CCC3CCCCC3)c2n1`, the outcome in series [2] was inactive. For the same compound, the pIC50 is 8.22 at Cathepsin S, under 5.30 at Procathepsin L and under 5.30 at Cathepsin K.
In the case of `CC(C)(C)CCn1c(Cc2ccc(Cl)cc2)cc2cnc(C#N)nc21`, in [1], the outcome was Active. Moreover, the pIC50 at Cathepsin S is 8.70; at Procathepsin L, 7.74; on Cathepsin K, over 9.00.
In the case of `CC(=O)Nc1ccc(OCc2cc3cnc(C#N)nc3n2CCC2CCCCC2)cc1`, the negative-log IC50 (pIC50) is 8.10 at Cathepsin S, under 6.00 at Procathepsin L and under 6.00 at Cathepsin K.
As for `N#Cc1ncc2cc(CNc3ccccc3)n(CCC3CCCCC3)c2n1`, the values for the negative logarithm of the IC50 (pIC50) at Cathepsin S, on Procathepsin L and at Cathepsin K were 7.62, under 6.00 and under 6.00, respectively.
In [3], `N#Cc1ncc2cc(COc3ccc(C(N)=O)cc3)n(CCC3CCCCC3)c2n1` had a clearance of 83.3 mL/min/kg. Besides, the half-life in series [4] is 0.7 h. Further, the bioavailability in series [5] was 21%. Further, the exposure (AUC) in series [6] was found to be 0.108 µM·h. Moreover, the negative-log IC50 (pIC50) on Cathepsin S is 8.70; on Procathepsin L, under 6.00; at Cathepsin K, 6.55. For the same compound, the highest concentration (Cmax) in series [7] is 25 nM.
As to `N#Cc1ncc2cc(Cc3ccc(Cl)cc3)n(CCC3CCCC3)c2n1`, the negative logarithm of the IC50 (pIC50) at Cathepsin S was 8.15; on Procathepsin L, 6.59; at Cathepsin K, 7.77.
For the compound `CC(=O)N1CCN(c2ccc(OCc3cc4cnc(C#N)nc4n3CCC3CCCCC3)cc2)CC1`, in series [8], the clearance was 66.7 mL/min/kg. The compound further had a bioavailability in [9] of 47%. Further, the outcome in series [1] was Active. Moreover, the area under the curve (AUC) in series [6] is 0.242 µM·h. For the same compound, the negative-log IC50 (pIC50) is 8.05 at Cathepsin S, under 5.40 at Procathepsin L and under 5.82 on Cathepsin K. The same compound had a half-life in series [10] of 1.2 h. Moreover, in series [7], the concentration peaked (Cmax) at 34 nM.
In the case of `N#Cc1ncc2cc(Cc3ccc(Cl)cc3)n(CC3CCCCC3)c2n1`, the pIC50 at Cathepsin S is 6.96; on Procathepsin L, 6.43; at Cathepsin K it was 8.22.
Compound `CC(=O)N1CC=C(c2ccc(OCc3cc4cnc(C#N)nc4n3CCC3CCCCC3)cc2)CC1` showed a clearance in series [8] of 41.7 mL/min/kg. Moreover, the bioavailability in series [9] came out at 38%. In series [6], this compound came in with an AUC of 0.346 µM·h. Besides, the negative logarithm of the IC50 (pIC50) was 7.89 on Cathepsin S, under 6.00 on Procathepsin L and under 6.00 on Cathepsin K. The same compound gave a half-life in [10] of 1.4 h. In [7], this compound had a Cmax of 43 nM.
Take `CC(C)(C)CCCn1c(Cc2ccc(Cl)cc2)cc2cnc(C#N)nc21`: the negative logarithm of the IC50 (pIC50) is 6.49 on Cathepsin S, under 6.00 on Procathepsin L and 7.00 at Cathepsin K.
In series [8], `CC(=O)N1CCC(c2ccc(OCc3cc4cnc(C#N)nc4n3CCC3CCCCC3)cc2)CC1` gave a clearance of 88.3 mL/min/kg. Also, the bioavailability in series [9] worked out at 25%. In addition, the AUC in [6] was 0.103 µM·h. Also, the pIC50 on Cathepsin S is 7.82; on Procathepsin L, under 6.00; on Cathepsin K, under 6.00. Besides, in series [10], the half-life was 1.3 h. Also, in series [7], the Cmax came to 17 nM.
